In article PMC4958579 (Cell chemical biology, 2016):

Columns and labels:
KDM5B and KDM5C = conditions: ref Horton et al., 2016; cited from earlier work
[1] = biological target: Flag-tagged full-length KDM5A (Homo sapiens, UniProt P29375); experiment: AlphaLISA / AlphaScreen demethylase assay, KDM5A; assay type: biochemical; conditions: nanomolar enzyme concentration; two independent assays
How it was run: (§1)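 Full-length human enzymes, Flag-tagged and purified from Sf21 insect cells, assayed for demethylation by AlphaScreen.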

[2] = biological target: Flag-tagged full-length KDM5B (Homo sapiens, UniProt Q9UGL1); experiment: AlphaLISA / AlphaScreen demethylase assay, KDM5B; assay type: biochemical; conditions: nanomolar enzyme concentration; two independent assays
Flag-tagged full-length KDM5B, sequence (Q9UGL1 whole entry): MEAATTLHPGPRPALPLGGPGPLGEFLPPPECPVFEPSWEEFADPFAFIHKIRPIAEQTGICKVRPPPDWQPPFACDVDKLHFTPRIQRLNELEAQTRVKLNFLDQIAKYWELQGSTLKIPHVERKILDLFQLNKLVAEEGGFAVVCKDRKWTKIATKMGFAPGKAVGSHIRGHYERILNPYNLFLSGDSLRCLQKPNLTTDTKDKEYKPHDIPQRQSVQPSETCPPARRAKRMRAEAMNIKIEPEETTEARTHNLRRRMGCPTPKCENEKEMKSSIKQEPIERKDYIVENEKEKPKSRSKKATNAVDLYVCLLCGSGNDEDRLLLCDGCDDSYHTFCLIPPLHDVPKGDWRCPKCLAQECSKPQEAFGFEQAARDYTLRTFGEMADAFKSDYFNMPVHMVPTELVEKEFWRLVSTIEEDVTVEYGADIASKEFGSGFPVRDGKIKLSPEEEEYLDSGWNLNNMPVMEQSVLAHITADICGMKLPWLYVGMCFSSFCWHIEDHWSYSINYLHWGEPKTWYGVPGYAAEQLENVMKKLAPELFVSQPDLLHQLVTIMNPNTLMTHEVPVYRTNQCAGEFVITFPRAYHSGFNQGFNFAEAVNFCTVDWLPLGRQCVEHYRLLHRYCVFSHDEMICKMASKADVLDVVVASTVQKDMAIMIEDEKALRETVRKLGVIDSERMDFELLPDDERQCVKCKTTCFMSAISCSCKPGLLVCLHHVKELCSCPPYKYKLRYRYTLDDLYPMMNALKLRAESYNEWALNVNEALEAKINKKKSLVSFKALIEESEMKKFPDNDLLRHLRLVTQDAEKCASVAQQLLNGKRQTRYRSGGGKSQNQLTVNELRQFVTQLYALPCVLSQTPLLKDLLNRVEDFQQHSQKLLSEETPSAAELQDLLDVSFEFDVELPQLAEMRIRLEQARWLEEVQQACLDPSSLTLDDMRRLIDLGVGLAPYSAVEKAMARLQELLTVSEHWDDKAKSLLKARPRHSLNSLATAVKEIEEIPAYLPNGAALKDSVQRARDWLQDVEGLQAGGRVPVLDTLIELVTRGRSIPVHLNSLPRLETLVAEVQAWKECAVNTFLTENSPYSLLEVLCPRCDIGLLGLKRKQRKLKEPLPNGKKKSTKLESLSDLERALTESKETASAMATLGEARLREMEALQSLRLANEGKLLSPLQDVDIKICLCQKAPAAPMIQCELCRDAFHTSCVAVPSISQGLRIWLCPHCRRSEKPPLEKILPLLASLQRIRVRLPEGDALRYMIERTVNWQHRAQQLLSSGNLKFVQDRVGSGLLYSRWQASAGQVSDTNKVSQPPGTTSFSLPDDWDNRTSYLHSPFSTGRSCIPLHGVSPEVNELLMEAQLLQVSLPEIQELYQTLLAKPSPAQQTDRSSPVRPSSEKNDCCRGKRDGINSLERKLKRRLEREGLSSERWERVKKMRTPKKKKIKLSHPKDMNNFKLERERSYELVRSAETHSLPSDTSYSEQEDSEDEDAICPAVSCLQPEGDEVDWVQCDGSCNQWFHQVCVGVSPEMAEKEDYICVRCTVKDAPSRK
How it was run: as §1

[3] = biological target: Flag-tagged full-length KDM5C (Homo sapiens, UniProt P41229); experiment: AlphaLISA / AlphaScreen demethylase assay, KDM5C; assay type: biochemical; conditions: nanomolar enzyme concentration; two independent assays
Flag-tagged full-length KDM5C, sequence (P41229 whole entry): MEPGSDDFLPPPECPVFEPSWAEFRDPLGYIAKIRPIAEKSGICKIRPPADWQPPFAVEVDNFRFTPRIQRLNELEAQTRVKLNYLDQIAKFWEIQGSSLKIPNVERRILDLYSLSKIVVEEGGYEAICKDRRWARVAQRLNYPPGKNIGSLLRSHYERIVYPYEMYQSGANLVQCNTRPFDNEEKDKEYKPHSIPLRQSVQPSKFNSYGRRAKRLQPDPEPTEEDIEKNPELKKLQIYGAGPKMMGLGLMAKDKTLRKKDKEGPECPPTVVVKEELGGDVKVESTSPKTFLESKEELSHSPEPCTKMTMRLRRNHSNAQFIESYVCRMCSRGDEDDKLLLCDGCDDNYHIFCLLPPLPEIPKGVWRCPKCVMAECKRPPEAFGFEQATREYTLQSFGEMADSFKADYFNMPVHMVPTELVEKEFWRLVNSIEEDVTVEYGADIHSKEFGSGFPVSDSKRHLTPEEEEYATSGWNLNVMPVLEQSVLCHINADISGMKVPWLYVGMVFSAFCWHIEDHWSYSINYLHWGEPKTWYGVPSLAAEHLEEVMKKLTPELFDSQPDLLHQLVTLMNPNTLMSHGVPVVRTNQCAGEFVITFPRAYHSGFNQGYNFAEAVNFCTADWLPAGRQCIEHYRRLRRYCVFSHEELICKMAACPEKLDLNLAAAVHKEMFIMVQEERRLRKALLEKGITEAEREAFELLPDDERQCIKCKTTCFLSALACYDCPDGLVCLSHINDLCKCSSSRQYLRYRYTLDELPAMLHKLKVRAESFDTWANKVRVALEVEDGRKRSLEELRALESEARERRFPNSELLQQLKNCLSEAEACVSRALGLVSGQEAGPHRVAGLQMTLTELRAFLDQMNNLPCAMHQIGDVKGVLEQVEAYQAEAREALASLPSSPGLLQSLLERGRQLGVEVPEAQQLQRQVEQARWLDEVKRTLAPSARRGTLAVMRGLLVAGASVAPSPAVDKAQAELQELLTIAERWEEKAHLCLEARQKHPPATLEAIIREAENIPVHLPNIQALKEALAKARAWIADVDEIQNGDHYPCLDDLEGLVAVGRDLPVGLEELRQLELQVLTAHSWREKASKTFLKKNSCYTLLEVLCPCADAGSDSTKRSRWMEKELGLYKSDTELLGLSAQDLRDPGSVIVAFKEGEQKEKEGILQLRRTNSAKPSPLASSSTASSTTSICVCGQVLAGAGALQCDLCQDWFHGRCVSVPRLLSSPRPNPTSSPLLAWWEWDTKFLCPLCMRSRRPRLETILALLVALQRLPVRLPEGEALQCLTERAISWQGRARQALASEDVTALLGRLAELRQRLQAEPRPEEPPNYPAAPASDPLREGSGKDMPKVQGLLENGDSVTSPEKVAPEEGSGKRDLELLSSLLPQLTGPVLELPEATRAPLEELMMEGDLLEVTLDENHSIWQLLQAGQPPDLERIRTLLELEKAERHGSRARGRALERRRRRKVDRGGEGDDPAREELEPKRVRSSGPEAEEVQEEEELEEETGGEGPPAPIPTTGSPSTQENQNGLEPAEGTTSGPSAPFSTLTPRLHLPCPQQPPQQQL
How it was run: as §1

full-length KDM6A = full-length KDM6A (Homo sapiens, UniProt O15550); experiment: AlphaScreen demethylase assay, KDM6A; assay type: biochemical; conditions: at 50 μM, the highest inhibitor concentration tested
full-length KDM6A, sequence (O15550 whole entry, species assumed): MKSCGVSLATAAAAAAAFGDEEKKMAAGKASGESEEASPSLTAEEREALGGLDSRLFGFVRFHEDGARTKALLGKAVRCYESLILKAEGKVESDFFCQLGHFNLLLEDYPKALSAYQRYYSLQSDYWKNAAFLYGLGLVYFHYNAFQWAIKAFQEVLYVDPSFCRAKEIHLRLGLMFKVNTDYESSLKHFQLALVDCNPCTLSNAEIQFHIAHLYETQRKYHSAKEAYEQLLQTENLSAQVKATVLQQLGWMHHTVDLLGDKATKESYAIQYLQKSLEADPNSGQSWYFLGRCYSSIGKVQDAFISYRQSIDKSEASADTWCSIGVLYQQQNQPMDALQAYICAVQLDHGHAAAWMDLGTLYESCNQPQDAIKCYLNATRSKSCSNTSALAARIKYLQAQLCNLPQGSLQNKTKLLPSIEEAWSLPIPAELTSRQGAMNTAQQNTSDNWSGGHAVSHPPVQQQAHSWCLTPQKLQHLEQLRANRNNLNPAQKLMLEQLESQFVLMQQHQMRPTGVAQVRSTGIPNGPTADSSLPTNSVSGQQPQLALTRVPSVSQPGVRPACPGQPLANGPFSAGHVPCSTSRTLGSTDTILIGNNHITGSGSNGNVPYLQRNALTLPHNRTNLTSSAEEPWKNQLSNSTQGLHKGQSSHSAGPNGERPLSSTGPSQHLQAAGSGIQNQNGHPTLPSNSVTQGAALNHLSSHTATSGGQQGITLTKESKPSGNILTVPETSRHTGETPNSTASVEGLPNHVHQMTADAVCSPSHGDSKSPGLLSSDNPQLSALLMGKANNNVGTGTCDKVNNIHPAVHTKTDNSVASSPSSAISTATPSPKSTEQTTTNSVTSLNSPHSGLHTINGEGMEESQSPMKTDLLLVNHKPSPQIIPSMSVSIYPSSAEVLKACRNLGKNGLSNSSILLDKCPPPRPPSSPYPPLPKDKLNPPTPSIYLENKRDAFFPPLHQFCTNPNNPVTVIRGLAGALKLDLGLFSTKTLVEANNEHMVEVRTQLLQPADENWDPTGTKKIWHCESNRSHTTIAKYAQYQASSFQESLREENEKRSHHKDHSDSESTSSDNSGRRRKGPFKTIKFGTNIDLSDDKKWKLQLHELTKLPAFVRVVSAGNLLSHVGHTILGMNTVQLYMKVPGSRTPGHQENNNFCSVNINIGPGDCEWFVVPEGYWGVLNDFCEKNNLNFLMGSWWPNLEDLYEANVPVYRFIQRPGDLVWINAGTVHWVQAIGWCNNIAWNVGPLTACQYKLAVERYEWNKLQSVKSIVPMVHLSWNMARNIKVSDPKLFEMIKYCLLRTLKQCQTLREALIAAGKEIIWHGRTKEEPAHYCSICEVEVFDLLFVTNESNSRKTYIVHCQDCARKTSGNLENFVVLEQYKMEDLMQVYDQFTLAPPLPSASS
How it was run: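 Full-length KDM6A demethylase activity measured by AlphaScreen with test compound up to 50 μM, the highest concentration tested. Two independent experiments; average and S.E. reported.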

[4] = biological target: KDM6B catalytic domain (residues 1043-1682) (Homo sapiens, UniProt O15054); experiment: AlphaScreen demethylase assay, KDM6B; assay type: biochemical; conditions: at 50 μM, the highest inhibitor concentration tested
KDM6B catalytic domain (residues 1043-1682), sequence (O15054 1043-1682 isoform O15054-1): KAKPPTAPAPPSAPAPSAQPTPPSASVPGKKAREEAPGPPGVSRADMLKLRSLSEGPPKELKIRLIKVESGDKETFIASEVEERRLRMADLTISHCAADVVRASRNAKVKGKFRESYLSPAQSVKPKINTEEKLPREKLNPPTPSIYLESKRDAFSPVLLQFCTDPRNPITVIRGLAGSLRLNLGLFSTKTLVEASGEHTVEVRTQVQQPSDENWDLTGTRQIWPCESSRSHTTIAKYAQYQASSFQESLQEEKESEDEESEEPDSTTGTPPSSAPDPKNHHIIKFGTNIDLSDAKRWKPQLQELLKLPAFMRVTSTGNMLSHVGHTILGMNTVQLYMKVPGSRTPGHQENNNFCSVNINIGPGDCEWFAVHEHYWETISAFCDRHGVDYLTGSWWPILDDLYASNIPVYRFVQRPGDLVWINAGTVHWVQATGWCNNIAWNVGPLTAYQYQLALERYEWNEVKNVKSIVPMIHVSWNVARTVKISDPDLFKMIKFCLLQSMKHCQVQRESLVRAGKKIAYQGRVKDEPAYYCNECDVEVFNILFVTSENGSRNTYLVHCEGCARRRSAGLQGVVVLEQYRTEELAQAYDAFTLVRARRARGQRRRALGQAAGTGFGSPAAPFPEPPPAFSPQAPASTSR
How it was run: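 Purified KDM6B catalytic domain (residues 1043-1682) was assayed by AlphaScreen for demethylase activity across a test-compound concentration series, with 50 μM the highest concentration tested. IC50 was averaged from 4 independent experiments, with S.E.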

[5] = test system: KDM4A catalytic domain (residues 1-350); experiment: Demethylase inhibition, KDM4A catalytic domain; assay type: biochemical
MCF7 cells [6] = experiment: Western blot of global histone methylation, MCF7; assay type: cell-based, human; conditions: 5 μM, 3 days
How it was run: (§2)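 Cells were exposed to DMSO or 5 μM test compound for 3 days and histone marks detected by western blot. Fold is H3K4me3 band intensity over total H3, normalized to the DMSO control. Data are from biological duplicate experiments, each run in duplicate.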

MDA-MB-231 cells [7] = experiment: Western blot of global histone methylation, MDA-MB-231; assay type: cell-based, human; conditions: 5 μM, 3 days
How it was run: as §2

MCF7 cells [8] = experiment: Colony formation assay, MCF7; assay type: cell-based, human; conditions: 5 μM
How it was run: (§3)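 Cells were treated with DMSO or 5 μM test compound and colonies quantified by image intensity. Percent intensity was normalized to the average percent intensity of DMSO-treated cells, with SEM error bars. Data are from biological duplicate experiments, each run in triplicate.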

BT474 cells = experiment: Colony formation assay, BT474; assay type: cell-based, human; conditions: 5 μM
How it was run: as §3

ZR-75-1 cells = experiment: Colony formation assay, ZR-75-1; assay type: cell-based, human; conditions: 5 μM
How it was run: as §3

MDA-MB-231 cells [9] = experiment: Colony formation assay, MDA-MB-231; assay type: cell-based, human; conditions: 5 μM
How it was run: as §3

PC9 lung cancer cells = experiment: Colony formation assay, PC9; assay type: cell-based, human; conditions: 5 μM
[10] = test system: MCF10A immortalized, non-transformed mammary epithelial cells; experiment: Colony formation assay, MCF10A; assay type: cell-based, human; conditions: 5 μM
MCF7 cells [11] = experiment: Real time RT-PCR of KDM5 target genes, MCF7; assay type: cell-based, human; conditions: 5 μM for 3 days
How it was run: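 MCF7 cells were exposed to DMSO or 5 μM test compound for 3 days. BRCA1, STK6, BUB3, BUB1B, MT1F and MT1H mRNA levels were then quantified by real-time RT-PCR, with SEM error bars.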

## Clc1ccc(N/N=C(\c2ccccc2)c2ccccn2)nc1 [JIB-04]
KDM5B and KDM5C
  increased potency against KDM5B compared to KDM5C: ~ 8 fold

## O=C(O)CCNc1cc(N2CCc3ccccc3CC2)nc(-c2ccccn2)n1 [GSK-J1]
KDM5B and KDM5C
  more active against KDM5C than against KDM5B: ~ 8.5 fold

## CCN(CCN(C)C)C(=O)CNCc1cc(C(=O)O)ccn1 [KDM5-C49]
[1]
  IC50, full-length KDM5A: nanomolar range
[2]
  IC50, full-length KDM5B: nanomolar range
[3]
  IC50, full-length KDM5C: nanomolar range
full-length KDM6A
  inhibition of KDM6A activity: ≤ 50%
[4]
  inhibition of KDM6B activity: ≤ 50%
[5]
  weaker potency against KDM4A catalytic domain than against KDM5B catalytic domain or full length KDM5B: ~ 10 fold

## CCOC(=O)c1ccnc(CNCC(=O)N(CC)CCN(C)C)c1 [KDM5-C70]
MCF7 cells [6]
  H3K4me2/me1, H3K27me3, H3K9me3/H3K36me3 levels: little impact
  global levels of H3K4me3: significantly increased
MDA-MB-231 cells [7]
  H3K4me2/me1, H3K27me3, H3K9me3/H3K36me3 levels: little impact
  global levels of H3K4me3: significantly increased
MCF7 cells [8]
  growth inhibited (colony formation): 85%
BT474 cells
  growth inhibited (colony formation): 97%
ZR-75-1 cells
  growth inhibited (colony formation): 70%
MDA-MB-231 cells [9]
  effect on colony formation: none were significantly affected
PC9 lung cancer cells
  effect on colony formation: none were significantly affected
[10]
  effect on colony formation: none were significantly affected
MCF7 cells [11]
  expression of MT1F mRNA: increase
  expression of MT1H mRNA: increase
